Converted amounts (≈) assume the structure as drawn. The source made the active and inactive calls. The rule behind the calls is not given here. Numbered stars: 1 amine (or outer) side, 2 acyl side, 3 side chain; on linkers, the order of the positions; unused ones are H or OH. Bridge positions count the residues as written; N and C are the ends. Square brackets hold non-standard residues; d marks the D form. Peptide text beside a SMILES is read from it. * marks the point of attachment. hTyr(3S-OH,4S-OH,3'-OSO3H) = N[C@H](C(=O)O)[C@H](O)[C@@H](O)c1ccc(O)c(OS(=O)(=O)O)c1; pTerphenylCO(4''-OnC5H11) = CCCCCOc1ccc(-c2ccc(-c3ccc(C(=O)*)cc3)cc2)cc1; Orn(4R-OH,5R-OH) = O=C([C@H](C[C@@H](O)[C@@H](O)N[*:3])N[*:1])[*:2]; hTyr(3S-OH,4S-OH) = N[C@H](C(=O)O)[C@H](O)[C@@H](O)c1ccc(O)cc1; Pro(3S-OH,4S-Me) = C[C@H]1CN[C@H](C(=O)O)[C@H]1O; X1 = CCCCCOc1ccc(-c2cc(-c3ccc(C(=O)*)cc3)no2)cc1; Gln(3R-OH) = NC(=O)C[C@@H](O)[C@H](N)C(=O)O; Hyp = O=C(O)[C@@H]1C[C@@H](O)CN1
Assays:
[1] = Antifungal activity against Madurella mycetomatis isolate 31 by XTT assay; type: functional
Summary of the method: (§1)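 Ketoconazole, caspofungin and anidulafungin diluted in DMSO, micafungin in normal saline. Viability read by XTT reduction. MIC is the first concentration giving >80% spectrophotometric reduction. Done independently in triplicate.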

[2] = Antifungal activity against Madurella mycetomatis isolate 35 by XTT assay; type: functional; summary of the method: as §1
[3] = Antifungal activity against Madurella mycetomatis isolate 36 by XTT assay; type: functional; summary of the method: as §1
[4] = Antifungal activity against Madurella mycetomatis isolate 39 by XTT assay; type: functional; summary of the method: as §1
[5] = Antifungal activity against Madurella mycetomatis isolate 41 by XTT assay; type: functional; summary of the method: as §1
[6] = Antifungal activity against Madurella mycetomatis isolate 43 by XTT assay; type: functional; summary of the method: as §1
[7] = Antifungal activity against Madurella mycetomatis isolate 45 by XTT assay; type: functional; summary of the method: as §1
[8] = Antifungal activity against Madurella mycetomatis isolate 46 by XTT assay; type: functional; summary of the method: as §1
[9] = Antifungal activity against Madurella mycetomatis isolate 49 by XTT assay; type: functional; summary of the method: as §1
[10] = Antifungal activity against Madurella mycetomatis isolate 50 by XTT assay; type: functional; summary of the method: as §1
[11] = Antifungal activity against Madurella mycetomatis isolate 52 by XTT assay; type: functional; summary of the method: as §1
[12] = Antifungal activity against Madurella mycetomatis isolate 54 by XTT assay; type: functional; summary of the method: as §1
[13] = Antifungal activity against Madurella mycetomatis isolate 55 by XTT assay; type: functional; summary of the method: as §1
[14] = Antifungal activity against Madurella mycetomatis isolate 64 by XTT assay; type: functional; summary of the method: as §1
[15] = Antifungal activity against Madurella mycetomatis isolate 68 by XTT assay; type: functional; summary of the method: as §1
[16] = Antifungal activity against Madurella mycetomatis isolate 73 by XTT assay; type: functional; summary of the method: as §1
[17] = Antifungal activity against Madurella mycetomatis isolate 83 by XTT assay; type: functional; summary of the method: as §1
Aspergillus fumigatus [18] = experiment: Antifungal activity against Aspergillus fumigatus ATCC 204305 by XTT assay; type: functional; settings: for minimal effective concentration: read-out: MEC
Summary of the method: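 XTT viability assay in RPMI, run independently in triplicate, with a conidial inoculum. Twofold dilutions from 0.007 to 128 mg/liter for echinocandins and 0.016 to 16 mg/liter for KTZ. Drugs dissolved in DMSO, except micafungin in normal saline. MIC is the first concentration giving more than 80% spectrophotometric reduction. MEC is the first concentration with altered growth.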

Madurella mycetomatis = experiment: Inhibition of beta-1,3-D-glucan synthesis in Madurella mycetomatis isolate 55 after 7 days by […] assay; type: functional
Summary of the method: (§2)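 A hyphal suspension in RPMI was exposed to drug in tubes for 7 days at 37°C. Mycelium was freeze-dried, taken up in 1 M NaOH, probe-sonicated for 15 s and held at 52°C for 30 min. Glucan was measured by aniline blue fluorescence with curdlan as standard, then scaled to viable cells from XTT relative to growth control. Results are means with standard deviation.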

Aspergillus fumigatus [19] = experiment: Inhibition of beta-1,3-D-glucan synthesis in Aspergillus fumigatus ATCC 204305 after 48 hrs by […] assay; type: functional, organism-based
Summary of the method: as §2, with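 “conidial” for “hyphal”, “48 h.” for “7 days at 37°C.”, “corrected” for “scaled”, “by XTT.” for “from XTT relative to growth control.”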

| Compound | MIC [1] [µg/mL] | MIC [2] [µg/mL] | MIC [3] [µg/mL] | MIC [4] [µg/mL] | MIC [5] [µg/mL] | MIC [6] [µg/mL] | MIC [7] [µg/mL] | MIC [8] [µg/mL] | MIC [9] [µg/mL] | MIC [10] [µg/mL] | MIC [11] [µg/mL] | MIC [12] [µg/mL] | MIC [13] [µg/mL] | MIC [14] [µg/mL] | MIC [15] [µg/mL] | MIC [16] [µg/mL] | MIC [17] [µg/mL] | MIC (Aspergillus fumigatus [18]) [µg/mL] | minimal effective concentration (Aspergillus fumigatus [18]) [µg/mL] | inhibition (Madurella mycetomatis) | also measured |
| --- | --- | --- | --- | --- | --- | --- | --- | --- | --- | --- | --- | --- | --- | --- | --- | --- | --- | --- | --- | --- | --- |
| CC(=O)N1CCN(c2ccc(OCC3COC(Cn4ccnc4)(c4ccc(Cl)cc4Cl)O3)cc2)CC1 (configuration not stated) | 0.063 (≈ 0.119 µM) | 1 (≈ 1.88 µM) | 0.063 (≈ 0.119 µM) | 0.031 (≈ 0.0583 µM) | 0.125 (≈ 0.235 µM) | 0.063 (≈ 0.119 µM) | 0.25 (≈ 0.47 µM) | 0.016 (≈ 0.0301 µM) | 0.031 (≈ 0.0583 µM) | 0.063 (≈ 0.119 µM) | 0.25 (≈ 0.47 µM) | 0.031 (≈ 0.0583 µM) | 0.25 (≈ 0.47 µM) | 0.063 (≈ 0.119 µM) | 0.125 (≈ 0.235 µM) | 0.063 (≈ 0.119 µM) | 0.125 (≈ 0.235 µM) |  |  |  |  |
| CCCCCOc1ccc(-c2ccc(-c3ccc(C(=O)N[C@H]4C[C@@H](O)[C@@H](O)NC(=O)[C@@H]5[C@@H](O)[C@@H](C)CN5C(=O)[C@H]([C@@H](C)O)NC(=O)[C@H]([C@H](O)[C@@H](O)c5ccc(O)cc5)NC(=O)[C@@H]5C[C@@H](O)CN5C(=O)[C@H]([C@@H](C)O)NC4=O)cc3)cc2)cc1 [ANIDULAFUNGIN] ({pTerphenylCO(4''-OnC5H11)}-[Orn(4R-OH,5R-OH)]T[Hyp][hTyr(3S-OH,4S-OH)]T[Pro(3S-OH,4S-Me)]; lactam 1-C) | > 128 | > 128 | > 128 | > 128 | 0.5 (≈ 0.438 µM) | > 128 | > 128 | > 128 | > 128 | > 128 | > 128 | > 128 | > 128 | > 128 | > 128 | > 128 | > 128 | > 128 | < 0.007 | inactive | inhibition (Aspergillus fumigatus [19]): inactive |
| CC[C@H](C)C[C@H](C)CCCCCCCCC(=O)N[C@H]1C[C@@H](O)[C@@H](NCCN)NC(=O)[C@@H]2[C@@H](O)CCN2C(=O)[C@H]([C@H](O)CCN)NC(=O)[C@H]([C@H](O)[C@@H](O)c2ccc(O)cc2)NC(=O)[C@@H]2C[C@@H](O)CN2C(=O)[C@H]([C@@H](C)O)NC1=O [CASPOFUNGIN] | 64 (≈ 58.5 µM) | 128 (≈ 117 µM) | 128 (≈ 117 µM) | 64 (≈ 58.5 µM) | 16 (≈ 14.6 µM) | 128 (≈ 117 µM) | 64 (≈ 58.5 µM) | 64 (≈ 58.5 µM) | 32 (≈ 29.3 µM) | 128 (≈ 117 µM) | 128 (≈ 117 µM) | 64 (≈ 58.5 µM) | 128 (≈ 117 µM) | 64 (≈ 58.5 µM) | 64 (≈ 58.5 µM) | 64 (≈ 58.5 µM) | 128 (≈ 117 µM) | 128 (≈ 117 µM) | 0.125 | inactive |  |
| CCCCCOc1ccc(-c2cc(-c3ccc(C(=O)N[C@H]4C[C@@H](O)[C@@H](O)NC(=O)[C@@H]5[C@@H](O)[C@@H](C)CN5C(=O)[C@H]([C@H](O)CC(N)=O)NC(=O)[C@H]([C@H](O)[C@@H](O)c5ccc(O)c(OS(=O)(=O)O)c5)NC(=O)[C@@H]5C[C@@H](O)CN5C(=O)[C@H]([C@@H](C)O)NC4=O)cc3)no2)cc1 [MICAFUNGIN] (X1-[Orn(4R-OH,5R-OH)]T[Hyp][hTyr(3S-OH,4S-OH,3'-OSO3H)][Gln(3R-OH)][Pro(3S-OH,4S-Me)]; lactam 1-C) | > 128 | > 128 | > 128 | > 128 | 8 (≈ 6.3 µM) | 128 (≈ 101 µM) | > 128 | > 128 | > 128 | > 128 | > 128 | > 128 | > 128 | > 128 | > 128 | > 128 | 128 (≈ 101 µM) |  |  | inactive | inhibition (Aspergillus fumigatus [19]): inactive |
